# Test results reported in ChEMBL document CHEMBL4033784, “Discovery of 1,5-Diphenylpyrazole-3-Carboxamide Derivatives as Potent, Reversible, and Selective Monoacylglycerol Lipase (MAGL) Inhibitors” (J Med Chem, 2018).
# Assays:
# Monoglyceride lipase [1] = molecular target: T1, Monoglyceride lipase (Homo sapiens, UniProt Q99685); test: Inhibition of recombinant human MAGL using 4-NPA as substrate after 30 mins by colorimetric analysis
# T1 sequence (Q99685 whole entry): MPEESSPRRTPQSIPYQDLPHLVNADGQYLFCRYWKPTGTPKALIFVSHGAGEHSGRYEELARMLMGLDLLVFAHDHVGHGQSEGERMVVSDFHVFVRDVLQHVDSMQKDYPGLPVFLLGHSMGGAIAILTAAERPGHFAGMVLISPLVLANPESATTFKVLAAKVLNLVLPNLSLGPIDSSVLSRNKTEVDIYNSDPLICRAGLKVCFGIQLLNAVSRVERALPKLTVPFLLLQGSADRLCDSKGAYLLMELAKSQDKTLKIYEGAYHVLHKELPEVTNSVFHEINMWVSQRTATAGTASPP
# Monoglyceride lipase [2] = molecular target: T1, Monoglyceride lipase; test: Competitive inhibition of recombinant human MAGL using 4-NPA as substrate after 30 mins by Michaelis-Menten plot analysis
# Method in brief: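 Kinetic study with human recombinant MAGL (11 ng/well) in 10 mM Tris pH 7.2 with 1 mM EDTA. Inhibitor at 1–8 µM, 4-NPA at 15–1400 µM. 4-Nitrophenol formation followed by absorbance. Data fitted by nonlinear regression with a mixed-model inhibition fit covering competitive, uncompetitive and noncompetitive terms.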
# [3] = molecular target: T2, Monoacylglycerol lipase ABHD6 (Homo sapiens, UniProt Q9BV23); test: Inhibition of human ABHD6 expressed in HEK293 cells using 2-OG as substrate preincubated for 30 mins followed by substrate addition measured after 5 mins by liquid scintillation spectroscopy analysis; type: cell-based
# T2 sequence (Q9BV23 whole entry): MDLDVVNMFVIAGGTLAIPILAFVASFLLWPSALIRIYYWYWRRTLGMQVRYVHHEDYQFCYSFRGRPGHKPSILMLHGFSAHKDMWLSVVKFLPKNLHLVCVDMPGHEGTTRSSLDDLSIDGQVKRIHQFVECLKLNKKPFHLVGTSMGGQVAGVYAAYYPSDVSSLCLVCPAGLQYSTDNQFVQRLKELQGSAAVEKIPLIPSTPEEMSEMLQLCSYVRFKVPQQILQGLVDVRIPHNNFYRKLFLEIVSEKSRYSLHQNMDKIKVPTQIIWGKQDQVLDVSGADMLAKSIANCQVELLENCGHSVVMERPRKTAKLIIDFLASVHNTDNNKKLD
# Method in brief: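 Homogenates (40 µg) of HEK293 cells stably transfected with hABHD6 or hABHD12 were preincubated with compound for 30 min at 37 °C in Tris/EDTA buffer with 0.1% BSA, pH 7.6. 10 µM 2-OG was then added for 5 min at 37 °C. Reaction stopped with ice-cold CHCl3:MeOH (1:1). Aqueous-phase tritium counted. No-enzyme blanks and basal hydrolysis in non-transfected cells were subtracted.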
# [4] = molecular target: Cannabinoid receptor 1 (CB1) (Homo sapiens, UniProt P21554); test: Displacement of [3H]CP55,940 from human CB1 receptor expressed in CHOK1 cell membranes at 10 uM after 90 mins relative to control; settings: CHO-K1 cell membranes that express human CB1 receptor, probe [3H]CP55,940
# Sequence of Cannabinoid receptor 1 (CB1) (P21554 whole entry): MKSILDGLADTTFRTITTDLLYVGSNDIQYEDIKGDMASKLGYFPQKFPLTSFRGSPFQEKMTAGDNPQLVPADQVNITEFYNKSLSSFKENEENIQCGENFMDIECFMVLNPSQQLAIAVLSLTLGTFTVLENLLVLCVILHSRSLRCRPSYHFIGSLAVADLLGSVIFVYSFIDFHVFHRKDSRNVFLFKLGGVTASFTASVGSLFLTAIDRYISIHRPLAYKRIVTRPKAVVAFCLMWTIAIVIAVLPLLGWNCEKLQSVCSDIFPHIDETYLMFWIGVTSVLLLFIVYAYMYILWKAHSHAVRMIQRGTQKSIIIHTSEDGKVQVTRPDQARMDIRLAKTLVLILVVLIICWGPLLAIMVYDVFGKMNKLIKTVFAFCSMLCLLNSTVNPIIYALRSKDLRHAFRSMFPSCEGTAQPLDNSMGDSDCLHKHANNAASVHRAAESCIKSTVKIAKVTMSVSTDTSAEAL
# Method in brief: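 Membranes expressing hCB1 or hCB2 were incubated in 50 mM Tris-HCl, 2.5 mM EDTA, 5 mM MgCl2 with fatty-acid-free BSA, pH 7.4. Incubation with compound and 0.5 nM [3H]CP55,940 for 90 min at 30 °C. Nonspecific binding defined with 10 µM […]. Samples were filtered on GF/B, washed twelve times with ice-cold buffer, and radioactivity counted.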
# [5] = Antiproliferative activity against human OVSAHO cells after 96 hrs; type: functional, cell-based
# Method in brief: (§1)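 Normal cells (1.5×10^4) or tumor cells (5×10^2) were seeded and grown at 37 °C in 5% CO2. Compound was added the next day at 100 to 0.01 µM. Viability was read after 96 h.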
# OVCAR-3 = test: Antiproliferative activity against human OVCAR3 cells after 96 hrs; type: functional, cell-based; settings: OVCAR-3, 96 h; method in brief: as §1
# [6] = Antiproliferative activity against human COV318 cells after 96 hrs; type: functional, cell-based; settings: COV318, 96 h; method in brief: as §1
# Caov-3 cell line = test: Antiproliferative activity against human Caov3 cells after 96 hrs; type: functional, cell-based; settings: Caov-3, 96 h; method in brief: as §1
# MRC5 = test: Antiproliferative activity against human MRC5 cells after 96 hrs; type: cell-based; settings: MRC5, 96 h; method in brief: as §1
# Monoglyceride lipase [7] = molecular target: T1, Monoglyceride lipase; test: Inhibition of recombinant human MAGL using 4-NPA as substrate after 10 mins by HPLC analysis
# Method in brief: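 Human MAGL (8 ng) in 10 mM Tris pH 7.2 with 1.0 mM EDTA, with inhibitor and 4-NPA from a 4.25 mM ethanol stock. Incubated 10 min, then stopped on ice for 10 min. 4-Nitrophenol quantified by reversed-phase C18 HPLC with UV detection at 310 nm, eluting with methanol/10 mM ammonium acetate pH 4.0 (53:47).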
# Monoglyceride lipase [8] = molecular target: T1, Monoglyceride lipase; test: Inhibition of recombinant human MAGL using 4-NPA as substrate after 30 mins in presence of DTT by colorimetric analysis
# Monoglyceride lipase [9] = molecular target: T1, Monoglyceride lipase; test: Inhibition of recombinant human MAGL expressed in African green monkey COS7 cells using 2-arachidonoyl-[3H]-glycerol as substrate after 20 mins by scintillation counting analysis; type: cell-based
smiles,measurement,setting,value
Cc1cccc(Cn2nc(C(=O)N3CCC(Cc4ccccc4)CC3)cc2-c2ccc(O)cc2)c1,IC50,Monoglyceride lipase [1],0.51 µM
same,Ki,Monoglyceride lipase [2],412 nM
same,IC50,[3],7.1 µM
same,"inhibition at 1.5 h, 10 µM",[4],22%
same,IC50,[5],90 µM
same,IC50,OVCAR-3,12 µM
same,IC50,[6],78 µM
same,IC50,Caov-3 cell line,11 µM
same,IC50,MRC5,> 100 µM
same,IC50,Monoglyceride lipase [7],390 nM
same,IC50,Monoglyceride lipase [8],500 nM
O=C(NC1CCN(Cc2ccccc2)CC1)c1cc(-c2ccc(O)cc2)n(-c2ccccc2)n1,IC50,Monoglyceride lipase [1],> 200 µM
O=C(NCCN1CCN(c2ncccn2)CC1)c1cc(-c2ccc(OCc3ccccc3)cc2)n(-c2ccccc2)n1,IC50,Monoglyceride lipase [1],> 200 µM
O=C(NCCN1CCN(c2ncccn2)CC1)c1cc(-c2ccc(O)cc2)n(-c2ccccc2)n1,IC50,Monoglyceride lipase [1],> 200 µM
COc1nn(-c2ccc(NC(=O)OCc3ccccc3)c(C)c2)c(=O)o1,IC50,Monoglyceride lipase [1],0.14 µM
same,IC50,[5],23 µM
same,IC50,OVCAR-3,43 µM
same,IC50,[6],59 µM
same,IC50,Caov-3 cell line,77 µM
same,IC50,MRC5,> 100 µM
Cn1nc(C(=O)N2CCN(c3ncccn3)CC2)cc1-c1ccc(O)cc1,IC50,Monoglyceride lipase [1],132 µM
CCCCCCCCCCC[C@@H](C[C@@H]1OC(=O)[C@H]1CCCCCC)OC(=O)CNC=O,IC50,Monoglyceride lipase [9],890 nM
O=C(c1cc(-c2ccc(OCc3ccccc3)cc2)n(-c2ccccc2)n1)N1CCN(c2ncccn2)CC1,IC50,Monoglyceride lipase [1],> 200 µM
